Assay results reported in ChEMBL document CHEMBL4196175, “First SAR Study for Overriding NRAS Mutant Driven Acute Myeloid Leukemia” (J Med Chem, 2018).
Active and inactive are the calls of the source. No cut-off for these calls is given here.

Columns and labels:
[1] = system: BaF3; assay: Induction of apoptosis in mouse BA/F3 cells expressing NRAS-G12D mutant assessed as increase in cleaved PARP levels at 1 uM after 24 hrs by Western blot analysis; format: functional, cell-based
Procedure, shortened: (§1)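 Cells treated 24 h with indicated concentrations (1 µM; 5 µM also used in Ba/F3-NRAS-G12D); cleaved PARP, cleaved caspase 3, bcl-2 and MCL1 detected by western blot with actin as loading control.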

[2] = system: BaF3; assay: Induction of apoptosis in mouse BA/F3 cells expressing NRAS-G12D mutant assessed as increase in cleaved caspase-3 levels at 1 uM after 24 hrs by Western blot analysis; format: functional, cell-based; procedure, shortened: as §1
[3] = Tmax in mouse at 10 mg/kg, po; format: ADME, organism-based; details: in vivo
[4] = system: BaF3; assay: Induction of apoptosis in mouse BA/F3 cells expressing NRAS-G12D mutant assessed as increase in cleaved PARP levels at 5 uM after 24 hrs by Western blot analysis; format: functional, cell-based; procedure, shortened: as §1
[5] = molecular target: Tyrosine-protein kinase Blk (Homo sapiens) (UniProt P51451); assay: Inhibition of human BLK at 1 uM relative to control
Tyrosine-protein kinase Blk (Homo sapiens), sequence (P51451 2-505 limits assumed): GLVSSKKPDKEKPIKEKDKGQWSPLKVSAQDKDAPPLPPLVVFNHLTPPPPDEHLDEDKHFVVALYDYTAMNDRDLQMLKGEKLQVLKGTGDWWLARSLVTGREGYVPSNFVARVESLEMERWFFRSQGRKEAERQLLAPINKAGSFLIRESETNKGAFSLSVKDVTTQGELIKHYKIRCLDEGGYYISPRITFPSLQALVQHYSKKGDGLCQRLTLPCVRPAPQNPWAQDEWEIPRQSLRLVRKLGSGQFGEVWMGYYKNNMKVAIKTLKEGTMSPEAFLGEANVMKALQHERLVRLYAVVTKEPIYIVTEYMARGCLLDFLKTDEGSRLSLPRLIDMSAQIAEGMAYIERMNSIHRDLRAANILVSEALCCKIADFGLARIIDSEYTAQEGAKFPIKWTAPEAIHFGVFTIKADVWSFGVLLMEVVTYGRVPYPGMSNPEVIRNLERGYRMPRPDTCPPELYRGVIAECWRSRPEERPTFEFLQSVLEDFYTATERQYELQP

[6] = molecular target: Ephrin type-B receptor 1 (Homo sapiens) (UniProt P54762); assay: Inhibition of human EphB1 at 1 uM relative to control
Ephrin type-B receptor 1 (Homo sapiens), sequence (P54762 whole entry): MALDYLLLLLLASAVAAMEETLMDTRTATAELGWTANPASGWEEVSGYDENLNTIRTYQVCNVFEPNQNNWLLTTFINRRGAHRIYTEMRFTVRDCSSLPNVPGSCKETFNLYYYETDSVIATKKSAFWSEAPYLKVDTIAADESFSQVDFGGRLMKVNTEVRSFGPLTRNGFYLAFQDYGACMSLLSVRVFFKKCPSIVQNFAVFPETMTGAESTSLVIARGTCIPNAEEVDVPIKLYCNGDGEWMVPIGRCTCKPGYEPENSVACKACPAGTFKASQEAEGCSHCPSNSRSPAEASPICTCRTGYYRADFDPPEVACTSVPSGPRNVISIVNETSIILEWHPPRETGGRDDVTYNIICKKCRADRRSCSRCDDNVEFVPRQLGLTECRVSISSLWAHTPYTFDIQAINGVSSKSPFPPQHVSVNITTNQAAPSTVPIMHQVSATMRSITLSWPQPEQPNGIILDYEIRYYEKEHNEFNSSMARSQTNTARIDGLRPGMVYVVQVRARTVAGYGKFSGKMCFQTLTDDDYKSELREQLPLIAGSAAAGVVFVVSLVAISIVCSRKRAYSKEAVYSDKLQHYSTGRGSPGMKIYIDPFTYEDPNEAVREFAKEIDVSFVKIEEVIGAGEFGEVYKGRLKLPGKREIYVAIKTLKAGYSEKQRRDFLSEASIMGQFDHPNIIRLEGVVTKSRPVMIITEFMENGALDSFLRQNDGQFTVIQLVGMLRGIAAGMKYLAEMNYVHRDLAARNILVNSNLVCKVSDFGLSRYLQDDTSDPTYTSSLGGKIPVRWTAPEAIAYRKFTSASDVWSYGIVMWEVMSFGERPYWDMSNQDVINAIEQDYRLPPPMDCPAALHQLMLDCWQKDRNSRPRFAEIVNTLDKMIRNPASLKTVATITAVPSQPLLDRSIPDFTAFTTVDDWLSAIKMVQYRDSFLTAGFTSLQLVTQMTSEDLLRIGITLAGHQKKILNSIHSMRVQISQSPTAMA

[7] = molecular target: Mitogen-activated protein kinase 11 (Homo sapiens) (UniProt Q15759); assay: Inhibition of human P38beta at 1 uM relative to control
[8] = molecular target: Discoidin domain-containing receptor 2 (Homo sapiens) (UniProt Q16832); assay: Inhibition of human DDR2 at 1 uM relative to control
[9] = molecular target: Platelet-derived growth factor receptor beta (Homo sapiens) (UniProt P09619); assay: Inhibition of human PDGFRbeta at 1 uM relative to control
Platelet-derived growth factor receptor beta (Homo sapiens), sequence (P09619 whole entry): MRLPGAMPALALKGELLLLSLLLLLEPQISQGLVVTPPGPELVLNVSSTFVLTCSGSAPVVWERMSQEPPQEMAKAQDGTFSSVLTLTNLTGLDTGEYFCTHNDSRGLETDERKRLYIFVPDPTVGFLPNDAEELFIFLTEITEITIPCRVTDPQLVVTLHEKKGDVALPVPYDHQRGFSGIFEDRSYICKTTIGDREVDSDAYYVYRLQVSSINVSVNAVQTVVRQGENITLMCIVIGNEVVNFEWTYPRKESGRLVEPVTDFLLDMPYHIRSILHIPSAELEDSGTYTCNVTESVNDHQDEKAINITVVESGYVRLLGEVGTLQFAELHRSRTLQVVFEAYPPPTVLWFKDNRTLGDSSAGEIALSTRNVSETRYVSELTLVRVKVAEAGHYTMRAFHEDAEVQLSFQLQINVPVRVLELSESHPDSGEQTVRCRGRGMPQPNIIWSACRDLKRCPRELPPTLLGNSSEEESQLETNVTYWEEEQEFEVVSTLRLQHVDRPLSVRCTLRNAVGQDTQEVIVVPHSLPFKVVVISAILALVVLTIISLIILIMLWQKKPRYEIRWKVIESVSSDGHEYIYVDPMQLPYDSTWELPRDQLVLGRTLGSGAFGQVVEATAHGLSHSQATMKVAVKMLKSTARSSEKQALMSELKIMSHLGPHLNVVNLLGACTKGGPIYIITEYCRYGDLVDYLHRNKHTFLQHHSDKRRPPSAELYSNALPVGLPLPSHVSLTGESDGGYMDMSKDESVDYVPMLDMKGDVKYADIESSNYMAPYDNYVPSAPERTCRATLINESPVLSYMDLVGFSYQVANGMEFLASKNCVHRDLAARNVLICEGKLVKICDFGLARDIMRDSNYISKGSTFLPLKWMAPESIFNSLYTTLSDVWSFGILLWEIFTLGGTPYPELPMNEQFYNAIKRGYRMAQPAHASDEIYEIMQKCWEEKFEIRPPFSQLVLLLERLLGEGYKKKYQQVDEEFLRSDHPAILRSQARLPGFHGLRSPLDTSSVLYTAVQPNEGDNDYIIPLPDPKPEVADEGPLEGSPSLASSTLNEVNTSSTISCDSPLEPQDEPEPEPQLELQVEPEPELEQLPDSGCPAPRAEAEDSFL

[10] = molecular target: Tyrosine-protein kinase ABL2 (Homo sapiens) (UniProt P42684); assay: Inhibition of human ABL2 at 1 uM relative to control
[11] = molecular target: Proto-oncogene tyrosine-protein kinase receptor Ret (Homo sapiens) (UniProt P07949); assay: Inhibition of human RET at 1 uM relative to control
Proto-oncogene tyrosine-protein kinase receptor Ret (Homo sapiens), sequence (P07949 whole entry): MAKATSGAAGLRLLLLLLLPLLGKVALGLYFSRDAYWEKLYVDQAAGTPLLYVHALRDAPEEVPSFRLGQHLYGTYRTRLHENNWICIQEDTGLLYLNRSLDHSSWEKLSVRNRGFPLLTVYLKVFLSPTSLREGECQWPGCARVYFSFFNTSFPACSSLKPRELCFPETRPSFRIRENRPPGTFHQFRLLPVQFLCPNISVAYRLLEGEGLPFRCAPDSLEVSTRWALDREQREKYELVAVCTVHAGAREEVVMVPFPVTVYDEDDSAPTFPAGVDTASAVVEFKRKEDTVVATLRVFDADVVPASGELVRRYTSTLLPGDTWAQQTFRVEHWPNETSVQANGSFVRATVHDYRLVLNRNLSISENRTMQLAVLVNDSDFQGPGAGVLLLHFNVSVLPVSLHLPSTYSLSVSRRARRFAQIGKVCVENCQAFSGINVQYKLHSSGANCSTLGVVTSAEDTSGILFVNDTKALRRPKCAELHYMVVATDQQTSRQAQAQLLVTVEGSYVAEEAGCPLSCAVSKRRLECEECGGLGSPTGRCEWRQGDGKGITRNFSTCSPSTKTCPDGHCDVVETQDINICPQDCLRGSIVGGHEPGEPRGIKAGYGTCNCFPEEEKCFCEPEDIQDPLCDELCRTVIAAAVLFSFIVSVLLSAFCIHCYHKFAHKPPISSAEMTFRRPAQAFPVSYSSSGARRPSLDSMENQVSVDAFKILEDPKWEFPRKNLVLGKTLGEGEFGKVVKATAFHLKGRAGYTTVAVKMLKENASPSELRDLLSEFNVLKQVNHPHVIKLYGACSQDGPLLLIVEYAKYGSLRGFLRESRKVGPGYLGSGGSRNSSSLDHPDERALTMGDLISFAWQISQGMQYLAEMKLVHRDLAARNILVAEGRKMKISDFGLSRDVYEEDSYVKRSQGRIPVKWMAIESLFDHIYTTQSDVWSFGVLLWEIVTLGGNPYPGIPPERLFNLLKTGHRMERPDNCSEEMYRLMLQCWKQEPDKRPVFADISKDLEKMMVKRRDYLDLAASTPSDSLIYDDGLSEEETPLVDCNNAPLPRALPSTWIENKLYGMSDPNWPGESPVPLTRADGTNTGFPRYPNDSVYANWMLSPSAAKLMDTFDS

[12] = molecular target: Mitogen-activated protein kinase 14 (Homo sapiens) (UniProt Q16539); assay: Inhibition of human p38alpha at 1 uM relative to control
[13] = molecular target: Tyrosine-protein kinase HCK (Homo sapiens) (UniProt P08631); assay: Inhibition of human HCK at 1 uM relative to control
[14] = molecular target: Tyrosine-protein kinase Fgr (Homo sapiens) (UniProt P09769); assay: Inhibition of human FGR at 1 uM relative to control
[15] = molecular target: Tyrosine-protein kinase Yes (Homo sapiens) (UniProt P07947); assay: Inhibition of human YES at 1 uM relative to control
[16] = molecular target: Ephrin type-A receptor 1 (Homo sapiens) (UniProt P21709); assay: Inhibition of human EphA1 at 1 uM relative to control
[17] = system: OCI-AML-3; assay: Induction of apoptosis in human OCI-AML3 cells harboring NRAS Q61L mutant assessed as increase in apoptotic cells after 24 hrs by annexin V/propidium iodide staining based FACS analysis; format: functional, cell-based
Procedure, shortened: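 Apoptosis scored by flow cytometry after FITC-annexin V/propidium iodide dual staining following 24 h exposure, at 1 µM or a range of indicated concentrations; three independent experiments, mean with SD, one-way ANOVA.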

[18] = system: BaF3; assay: Antileukemic activity against mouse BA/F3 cells harboring NRAS-G12D mutant allografted in immunodeficient mouse assessed as median survival time at 15 mg/kg/day, po qd administered on day 6 post implantation (reference value: 23 days); format: functional
[19] = system: OCI-AML-3; assay: Antileukemic activity against human OCI-AML3 cells harboring NRAS-Q61L mutant xenografted in immunodeficient mouse assessed as tumor volume at 15 mg/kg/day, po qd administered on day 21 post implantation measured on day 20 post dose (reference value: 100%); format: functional
[20] = system: Mus musculus; assay: Toxicity in immunodeficient mouse allografted with mouse BA/F3 cells harboring NRAS-G12D mutant assessed as body weight loss at 15 to 25 mg/kg/day, po qd administered on day 6 post implantation; format: organism-based; details: in vivo
Procedure, shortened: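 Immunodeficient mice were given Ba/F3-NRAS-G12D/luciferase cells by tail-vein injection and then dosed orally once daily, with a vehicle-only cohort as control. Body weight was followed during treatment. The bioluminescence cohorts had n=4 and were treated for 3 weeks.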

[21] = system: OCI-AML-3; assay: Growth inhibition of ACK1/GCK knockdown human OCI-AML3 cells harboring NRAS-Q61L mutant at 0.5 uM after 72 hrs by celltiter-glo assay; format: functional, cell-based
[22] = molecular target: RAF proto-oncogene serine/threonine-protein kinase (Homo sapiens) (UniProt P04049); details: 1 uM
RAF proto-oncogene serine/threonine-protein kinase (Homo sapiens), sequence (P04049 whole entry): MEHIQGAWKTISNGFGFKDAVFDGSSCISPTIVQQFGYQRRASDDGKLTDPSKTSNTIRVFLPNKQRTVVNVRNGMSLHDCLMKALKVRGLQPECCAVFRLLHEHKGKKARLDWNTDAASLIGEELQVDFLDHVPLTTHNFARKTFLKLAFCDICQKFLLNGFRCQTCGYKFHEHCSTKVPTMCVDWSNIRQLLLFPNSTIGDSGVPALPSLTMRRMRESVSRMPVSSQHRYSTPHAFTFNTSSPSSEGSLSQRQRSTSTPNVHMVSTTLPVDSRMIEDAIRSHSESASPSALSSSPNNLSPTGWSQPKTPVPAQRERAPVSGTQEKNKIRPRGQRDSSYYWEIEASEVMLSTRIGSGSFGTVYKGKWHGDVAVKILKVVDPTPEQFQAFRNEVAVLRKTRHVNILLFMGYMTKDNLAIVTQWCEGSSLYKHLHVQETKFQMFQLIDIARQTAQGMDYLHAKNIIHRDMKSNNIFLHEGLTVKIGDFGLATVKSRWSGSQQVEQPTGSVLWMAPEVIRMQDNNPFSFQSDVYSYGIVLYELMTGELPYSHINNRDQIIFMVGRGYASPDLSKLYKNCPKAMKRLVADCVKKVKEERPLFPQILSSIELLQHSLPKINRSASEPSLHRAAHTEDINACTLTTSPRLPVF

[23] = molecular target: Cytoplasmic tyrosine-protein kinase BMX (Homo sapiens) (UniProt P51813); details: 1 uM
Cytoplasmic tyrosine-protein kinase BMX (Homo sapiens), sequence (P51813 whole entry): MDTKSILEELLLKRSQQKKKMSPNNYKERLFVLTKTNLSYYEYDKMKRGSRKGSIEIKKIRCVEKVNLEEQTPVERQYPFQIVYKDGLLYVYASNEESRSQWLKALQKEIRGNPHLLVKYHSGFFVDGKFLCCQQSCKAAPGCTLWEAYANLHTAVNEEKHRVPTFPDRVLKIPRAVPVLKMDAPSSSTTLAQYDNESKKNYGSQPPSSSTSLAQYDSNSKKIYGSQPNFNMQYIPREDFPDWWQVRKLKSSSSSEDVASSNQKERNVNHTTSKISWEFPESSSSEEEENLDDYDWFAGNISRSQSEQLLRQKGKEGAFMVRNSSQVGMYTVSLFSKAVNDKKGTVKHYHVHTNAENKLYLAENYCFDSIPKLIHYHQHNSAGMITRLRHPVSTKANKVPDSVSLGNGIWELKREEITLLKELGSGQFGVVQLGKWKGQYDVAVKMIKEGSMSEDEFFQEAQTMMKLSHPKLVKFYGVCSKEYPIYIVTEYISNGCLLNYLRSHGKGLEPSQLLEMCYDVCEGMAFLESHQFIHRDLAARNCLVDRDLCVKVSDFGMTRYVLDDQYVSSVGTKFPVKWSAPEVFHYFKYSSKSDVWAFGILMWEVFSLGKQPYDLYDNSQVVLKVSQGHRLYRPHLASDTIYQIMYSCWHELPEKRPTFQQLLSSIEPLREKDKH

[24] = molecular target: Proto-oncogene tyrosine-protein kinase Src (Homo sapiens) (UniProt P12931); details: 1 uM
[25] = molecular target: T1, Mitogen-activated protein kinase kinase kinase kinase 2 (Homo sapiens) (UniProt Q12851); details: 1 uM
T1 sequence (whole entry): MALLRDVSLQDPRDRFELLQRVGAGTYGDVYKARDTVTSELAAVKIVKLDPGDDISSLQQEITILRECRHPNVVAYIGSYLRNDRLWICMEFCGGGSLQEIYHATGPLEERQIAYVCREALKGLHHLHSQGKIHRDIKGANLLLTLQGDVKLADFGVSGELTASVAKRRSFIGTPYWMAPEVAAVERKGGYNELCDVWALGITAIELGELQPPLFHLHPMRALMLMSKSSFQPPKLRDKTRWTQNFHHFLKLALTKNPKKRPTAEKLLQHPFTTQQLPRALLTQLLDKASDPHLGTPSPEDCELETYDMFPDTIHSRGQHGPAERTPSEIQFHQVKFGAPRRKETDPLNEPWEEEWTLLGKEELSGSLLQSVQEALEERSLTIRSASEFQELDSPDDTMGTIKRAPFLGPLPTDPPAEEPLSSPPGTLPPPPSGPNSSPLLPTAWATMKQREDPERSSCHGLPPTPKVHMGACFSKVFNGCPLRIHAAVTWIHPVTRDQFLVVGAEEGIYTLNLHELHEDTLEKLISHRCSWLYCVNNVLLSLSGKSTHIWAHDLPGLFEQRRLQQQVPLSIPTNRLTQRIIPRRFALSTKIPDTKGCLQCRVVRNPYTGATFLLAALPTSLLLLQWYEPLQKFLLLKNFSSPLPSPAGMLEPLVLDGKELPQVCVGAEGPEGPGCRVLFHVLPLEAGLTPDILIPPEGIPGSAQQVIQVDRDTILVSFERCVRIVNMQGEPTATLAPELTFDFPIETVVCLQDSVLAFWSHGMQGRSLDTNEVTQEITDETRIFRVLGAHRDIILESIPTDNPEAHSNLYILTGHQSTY

CC(=O)N1CCN(c2ccc(Nc3ncc4c(n3)N(C)C(=O)N(c3cc(NC(=O)c5cccc(C(F)(F)F)c5)ccc3C)C4)cn2)CC1
Activity [1]: Active | Activity [2]: Active

Cc1ccc(NC(=O)c2cccc(C(F)(F)F)c2)cc1N1Cc2cnc(N)nc2N(C)C1=O
Tmax [3]: 2.7 h | Activity [4]: Active | inhibition [5]: 95.9% | inhibition [6]: 96.9% | inhibition [7]: 98% | inhibition [8]: 98.1% | inhibition [9]: 98.1% | inhibition [10]: 98.3% | inhibition [11]: 98.7% | inhibition [12]: 98.9% | inhibition [13]: 98.9% | inhibition [14]: 99.1% | inhibition [15]: 99.7% | inhibition [16]: 90.7% | Activity [17]: Dose-dependent effect | MSD [18]: 29 days | Activity [19]: 41.9% | Activity [20]: Non-Toxic | growth inhibition (GI) [21]: Active | inhibition [22]: 99.4% | inhibition [23]: 99.4% | inhibition [24]: 100% | inhibition [25]: 93.8%
